# Measured values from different studies.
# Lines come from different studies, so protocols differ.
# Target: Wee1-like protein kinase (WEE1, Homo sapiens, UniProt P30291)
Compound,test,conditions,quantity,result
COc1ncccc1-c1cnn2ccc(N3CCN(C(=O)OC(C)C)CC3)nc12,"binding, competition with immobilised ligand",1 µM,remaining binding,82%
Nc1ncc(-c2nc(N3CCOCC3)nc(N3CCOCC3)n2)c(C(F)F)n1,"binding, competition with immobilised ligand",10 µM,remaining binding,100%
CC(C)(C)c1cc(C=C(C#N)C#N)cc(Br)c1O,"enzyme activity, inhibitor",0.5 µM,remaining activity,90.9%
COc1cc(Nc2ncc(F)c(Nc3ccc4c(n3)NC(=O)C(C)(C)O4)n2)cc(OC)c1OC,binding,10 µM,inhibition,81%
Cn1cncc1[C@@](O)(COc1ccc(C#N)cc1-c1ccc(OC(F)(F)F)cc1)c1ccc(C#N)cc1,"cell-free assay, competition with immobilised ligand",1 µM,remaining binding,100%
Cn1cc(-c2cccc(N3CCc4c(sc5c4CC(C)(C)C5)C3=O)c2CO)cc(Nc2ccncn2)c1=O,"enzyme activity, inhibitor",1 µM,inhibition,-4%
O=c1[nH]c2ccccc2n1C1CCN(Cc2ccc(-c3[nH]c4cc5ncnc5cc4nc3-c3ccccc3)cc2)CC1,cell-free assay,0.5 µM,remaining signal,93.9%
Cn1cc(-c2cc(F)cc(N3CCn4c(cc5c4CCCC5)C3=O)c2CO)cc(Nc2ccc(N3CCN(C4COC4)CC3)cn2)c1=O,"enzyme activity, inhibitor",0.1 µM,inhibition,3%
Cc1nn(C)cc1-c1nc2c(N3CCN(Cc4ccc(Cl)cc4)CC3)c(Cl)cnc2[nH]1,"binding, competition with immobilised ligand",1 µM,remaining binding,96%
